# High-throughput results: PubChem BioAssay, several laboratories
# Shown are actives, neighbours in structure and some others; about 4% of the full set was active somewhere.
# FAK blocker: FAK kinase inhibitors, primary screen, biochemical; biochemical FAK kinase activity assay; inhibition, %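 (tested at 7 µM)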; Focal adhesion kinase 1 (Homo sapiens), Q05397; AID 727, 2007; 97,000 compounds, 0.84% hits; in the data active = inhibition above about 19%
# ERa SRC1 pot: enhancers of ERα–SRC-1 coactivator binding, primary screen, biochemical, TR-FRET, ERα LBD, low estradiol; AID 639, 2007; TR-FRET ERalpha-LBD/SRC-Cy5 coactivator binding, 2 h; 100 = basal binding, no effect; coactivator binding (% of control), % at 25.6 µM; Estrogen receptor (Homo sapiens), P03372; 86,000 compounds, 1.3% hits; in the data active = activity above about 200%;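 also: binding measured in presence of low estradiol as agonist stimulus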
# ERb coact inh: inhibitors of ERβ-SRC1 coactivator interaction, primary screen, biochemical, TR-FRET, ERβ LBD, SRC-1 peptide; Estrogen receptor beta (Homo sapiens), Q92731; 86,000 compounds, 1.3% hits; inhibition, % at 25.6 µM; TR-FRET ER-beta LBD / SRC1-Cy5 peptide binding; receptor agonist-loaded with 1 µM estradiol;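 active = compounds whose percent inhibition of the receptor-coactivator binding signal exceeds about 50% in the single-dose screen, limit read from the data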
# Rev-RRE block: HIV-1 Rev-RRE binding inhibitors, primary screen, biochemical, FRET, protein-RNA interaction; P05866; 97,000 compounds, 0.79% hits; AID 704, 2007; inhibition, % at 8 µM; Rev peptide-RRE RNA binding;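 active = inhibition above the screen-wide mean plus 3 SD, cut at about 35% in these data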
# Target sequence (P05866 whole entry, looked up): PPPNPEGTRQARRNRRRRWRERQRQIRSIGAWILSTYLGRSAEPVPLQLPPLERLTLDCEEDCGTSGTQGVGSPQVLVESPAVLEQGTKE
#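 Test system: labelled RRE RNA duplex and labelled Rev peptide. Times: 5 min compound–RNA preincubation, then 15 min with peptide, 25 °C. Doses: single-dose 8 µM. Measured by: FRET, excitation 480 nm, emission 540 nm donor and 671 nm acceptor. Measure: % inhibition of FRET ratio versus controls.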
# ERa SRC1 inh: ERα–SRC-1 coactivator interaction inhibitors, primary screen, biochemical, TR-FRET, ERα LBD, estradiol-bound; inhibition, % at 25.6 µM; 86,000 compounds, 1.7% hits; TR-FRET ER-alpha LBD / SRC-1 peptide; Estrogen receptor (Homo sapiens), P03372; in the data active = inhibition above about 50%
# Smad3 inh: Smad3/FoxH1 peptide binding inhibitors, primary screen, biochemical, TR-FRET; Mothers against decapentaplegic homolog 3 (Homo sapiens), P84022; TR-FRET Smad3/Dy647-FoxH1 peptide binding, europium anti-His; inhibition, % at 25 µM; 88,000 compounds, 0.29% hits; AID 630, 2007;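 active = compounds that reduce the energy-transfer binding signal between the protein and its labelled peptide by more than half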
# Hits are given with their value; n = inactive; x = no result shown; [ ] = another dose, or the depositor's remark.
SMILES,FAK blocker,ERa SRC1 pot,ERb coact inh,Rev-RRE block,ERa SRC1 inh,Smad3 inh
CC(C)(C)c1ccc(O)c(CN(Cc2c(O)ccc3ccccc23)C2CCCCC2)c1,x,x,x,x,x,n
C[N+](C)(C)CCN(Cc1cccs1)c1ccccn1,x,x,x,x,x,n
Cc1ccc(S(=O)(=O)N=Nc2c(O)[nH]c3cc(O)c(C(=O)O)cc23)cc1,x,x,x,x,x,n
CN1C(=O)CC(C(=O)O)SC1=Nc1cc(Cl)c(O)c(Cl)c1 (stereo not given),n,n,54,n,n,n
C=CCn1c(NC(=O)c2ccccc2)c(C#N)c2nc3ccccc3nc21,x,n,n,x,73.7[fluorescence artefact?],66.9
CO[C@@H]1/C=C\O[C@]2(C)Oc3c(C)c(O)c4c(O)c(cc(O)c4c3C2=O)NC(=O)C(C)=C/C=C\[C@H](C)[C@@H](O)[C@H](C)[C@H](O)[C@H](C)[C@H](OC(C)=O)[C@@H]1C,x,x,x,x,x,n
CNC(=O)CSc1nc2c(c(=O)n(C)c(=O)n2C)n1Cc1ccc(C)cc1,n,201.4,n,n,n,n
CCN1C=C(Cc2ccc(OC)cc2)C2=C(C1)C(c1ccc(OC)cc1)C(C#N)=C(N)O2 (stereo not given),n,x,x,40.0,x,x
O=S(=O)(NCCc1csc(-c2cccnc2)n1)c1ccc(Cl)s1,n,n,n,n,83,n
CCN1CCc2nc(NC(=O)CC(c3ccccc3)c3ccccc3)sc2C1,n,281.6[fluorescence artefact?],n,n,n,n
CCOC(=O)C1=C(c2ccccc2)O/C(=C(\C(=O)OC)C(F)(F)F)S1,n,270.2[fluorescence artefact?],n,n,n,n
O=C(Nc1ccc(N2CCN(c3ccc(O)cc3)CC2)cc1)Oc1ccccc1,n,n,57[fluorescence artefact?],n,95[fluorescence artefact?],n
CC(C)OC(=O)CSc1nnc(-c2ccc(C(C)(C)C)cc2)n1N,n,n,n,n,98[fluorescence artefact?],n
Cn1c(=O)oc2cc(S(=O)(=O)Nc3ccc4c(c3)OCCO4)ccc21,n,n,n,38.3,n,n
COC(=O)c1ccc(NC(=O)CSCc2ccccc2C)cc1,n,n,n,n,n,n
COc1ccc2cc(C(=O)CCC(=O)O)ccc2c1,x,x,x,x,x,n
O=C(Cn1nnc(-c2ccccc2NC(=O)c2ccco2)n1)NC1CCCCC1,n,288.1[fluorescence artefact?],n,n,n,n
Cc1cc(NC(=O)CN2CCN(Cc3ccccc3)CC2)nc2c1c(=O)oc1ccccc12,x,n,n,x,n,n
Cc1cc2cc(CNC(=O)c3ccc(S(=O)(=O)N4CCCCC4)cc3)ccc2n1C,n,404.3[fluorescence artefact?],n,n,n,n
Cc1nn(-c2cccc(C(F)(F)F)c2)c(Cl)c1/C=N/n1cnnc1,n,n,n,36,n,n
O=C1/C(=C\c2ccc3c(c2)OCO3)CCC/C1=C/c1ccc2c(c1)OCO2,n,x,x,n,x,x
CCn1c(C(=O)N2CCCC(C(=O)NCCc3ccc(C)cc3)C2)cc2sccc21 (stereo not given),n,n,n,n,n,n
Cc1ccc2cc3cc(C(=O)NCCCN4CCCCCC4)oc3nc2c1,n,n,n,n,58.3[fluorescence artefact?],n
CN(C)c1ccc(O)c2c1CC1CC3[C@@H](N(C)C)C(=O)C(C(N)=O)=C(O)[C@]3(O)C(=O)C1=C2O (stereo not given in full),x,n,100[fluorescence artefact?],x,98[fluorescence artefact?],55[fluorescence artefact?]
C[C@@]12C[C@H](O)[C@@H]3[C@H](CCC4=CC(=O)CC[C@]43C)[C@H]1CC[C@H]2c1csc(N)n1,x,x,x,x,x,n
SMILES,FAK blocker,ERa SRC1 pot,ERb coact inh,Rev-RRE block,ERa SRC1 inh,Smad3 inh
COc1ccc2cc3cc(C(=O)NCc4ccccn4)oc3nc2c1,n,x,x,n,x,x
Cc1cc2ccccc2n1CCNC(=O)Cc1cccc2ccccc12,n,212,n,n,n,n
NC[C@@H](O)CSCc1ccc(Cl)cc1,x,x,x,x,x,n
CCCCCOP(=O)(OCCCCC)C1(NS(=O)(=O)c2ccccc2)C=CC(=O)c2ccccc21 (stereo not given),n,n,n,n,n,n
O=C(O)[C@H]([C@H]1NCCS1)N1C(=O)c2ccccc2C1=O,x,x,x,x,x,n
CCC(Oc1ccccc1)C(=O)N1CC(C)CC(C)C1 (stereo not given),n,n,n,n,n,n
NC(=S)SCCC(=O)O,x,x,x,x,x,n
COC(=O)c1ccccc1NC(=O)NCc1ccco1,n,n,n,n,n,n
CCN(CC)c1ccc(C2C(C(C)=O)C(=O)CC(C)(O)C2C(C)=O)cc1 (stereo not given),n,n,n,n,n,n
